{"source": "ChEMBL document CHEMBL4177706", "about": "“Exploiting a water network to achieve enthalpy-driven, bromodomain-selective BET inhibitors” (Bioorg Med Chem, 2018)", "key": {"[1]": {"biological_target": "T1, Bromodomain-containing protein 2 (Homo sapiens, UniProt P25440)", "assay": "Inhibition of recombinant human BRD2 bromodomain 1 (49 to 170 residues) using biotin labeled peptide substrate preincubated for 15 mins followed by substrate addition measured after 1 hr by TR-FRET assay", "type": "single protein"}, "[2]": {"biological_target": "T1, Bromodomain-containing protein 2", "assay": "Binding affinity to His-tagged BRD2 bromodomain 2 (unknown origin) by SPR assay", "summary_of_the_method": "(§1)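 SPR at 15 °C: poly-His BRD2 bromodomain constructs capture-coupled (Ni2+/NTA plus EDC/NHS amine coupling) to ~450–530 RU, with a reference channel. Compounds run as 3-fold series from 2 μM, in duplicate, at 150 μL/min.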"}, "[3]": {"species_on_record": "Homo sapiens", "assay": "Selectivity index, ratio of Kd for BRD2 bromodomain 1 (74 to 194 residues) (unknown origin to Kd for BRD2 bromodomain 2 (348 to 455 residues) (unknown origin)"}, "[4]": {"species_on_record": "Homo sapiens", "assay": "Selectivity index, ratio of Kd for His-tagged BRD2 bromodomain 1 (unknown origin) to Kd for His-tagged BRD2 bromodomain 2 (unknown origin)", "summary_of_the_method": "as §1"}, "[5]": {"biological_target": "T1, Bromodomain-containing protein 2", "assay": "Binding affinity to His-tagged BRD2 bromodomain 1 (unknown origin) by SPR assay", "type": "single protein", "summary_of_the_method": "as §1"}, "[6]": {"biological_target": "T1, Bromodomain-containing protein 2"}, "[7]": {"biological_target": "T1, Bromodomain-containing protein 2", "assay": "Binding affinity to BRD2 bromodomain 1 (74 to 194 residues) (unknown origin) by ITC"}, "[8]": {"tested_on": "BJ", "assay": "Cytotoxicity against human BJ cells assessed as reduction in cell viability after 3 days by CellTiter-Glo assay", "type": "cell-based"}, "[9]": {"tested_on": "HepG2", "assay": "Cytotoxicity against human HepG2 cells assessed as reduction in cell viability after 3 days by CellTiter-Glo assay", "type": "cell-based"}, "[10]": {"tested_on": "HEK293", "assay": "Cytotoxicity against HEK293 cells assessed as reduction in cell viability after 3 days by CellTiter-Glo assay", "type": "cell-based, Homo sapiens"}, "[11]": {"biological_target": "T1, Bromodomain-containing protein 2", "assay": "Inhibition of BRD2 in human HD-MB03 cells assessed as reduction in c-Myc protein expression after 72 hrs by Hoechst 33342 staining based immunofluorescence assay", "type": "cell-based", "summary_of_the_method": "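HD-MB03 cells (3000/well, supplemented neurobasal medium) treated 24 h after plating with compound at 2 nM–40 μM final for 72 h. Imaged at 10x; nuclear masks from Hoechst used to quantify MYC per nucleus.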"}, "[12]": {"assay": "Cytotoxicity against human NALM16 cells assessed as reduction in cell viability after 5 days by CellTiter-Glo assay", "conditions": "NALM16, 120 h"}, "[13]": {"tested_on": "LOUCY", "assay": "Cytotoxicity against human Loucy cells assessed as reduction in cell viability after 5 days by CellTiter-Glo assay", "conditions": "120 h"}, "[14]": {"assay": "Cytotoxicity against human HD-MB03 cells assessed as reduction in cell viability after 5 days by CellTiter-Glo assay", "conditions": "HD-MB03, 120 h"}}}
{"smiles": "CC(=O)N1c2ccc(-c3ccc[nH]3)cc2[C@H](NC(=O)OC(C)C)C[C@@H]1C", "values": [{"measurement": "IC50", "setting": "[1]", "value": 1400, "unit": "nM"}, {"measurement": "Kd", "setting": "[2]", "value": 74, "unit": "nM"}, {"measurement": "Selectivity Index", "setting": "[3]", "value": 3.7}, {"measurement": "Selectivity Index", "setting": "[4]", "value": 1.3}, {"measurement": "Kd", "setting": "[5]", "value": 99, "unit": "nM"}, {"measurement": "IC50", "setting": "[6]", "value": 1400, "unit": "nM"}]}
{"smiles": "CC(=O)N1c2ccc(-c3cc[nH]c3)cc2[C@H](NC(=O)OC(C)C)C[C@@H]1C", "values": [{"measurement": "IC50", "setting": "[1]", "value": 2480, "unit": "nM"}, {"measurement": "Kd", "setting": "[2]", "value": 77, "unit": "nM"}, {"measurement": "Selectivity Index", "setting": "[3]", "value": 4.6}, {"measurement": "Selectivity Index", "setting": "[4]", "value": 1.4}, {"measurement": "Kd", "setting": "[5]", "value": 104, "unit": "nM"}, {"measurement": "IC50", "setting": "[6]", "value": 410, "unit": "nM"}]}
{"smiles": "CC(=O)N1c2ccc(-c3ccsc3)cc2[C@H](NC(=O)OC(C)C)C[C@@H]1C", "values": [{"measurement": "IC50", "setting": "[1]", "value": 5210, "unit": "nM"}, {"measurement": "Selectivity Index", "setting": "[3]", "value": 4.2}, {"measurement": "Selectivity Index", "setting": "[4]", "value": 1.5}, {"measurement": "Kd", "setting": "[7]", "value": 71.7, "unit": "nM"}, {"measurement": "Kd", "setting": "[5]", "value": 105, "unit": "nM"}, {"measurement": "IC50", "setting": "[6]", "value": 1080, "unit": "nM"}]}
{"smiles": "COc1cc(OC)c2c(=O)[nH]c(-c3cc(C)c(OCCO)c(C)c3)nc2c1", "note": "[APABETALONE]", "values": [{"measurement": "EC50", "setting": "[8]", "value": "Non-Toxic"}, {"measurement": "EC50", "setting": "[9]", "value": "Non-Toxic"}, {"measurement": "EC50", "setting": "[10]", "value": "Non-Toxic"}]}
{"smiles": "CC(=O)N1c2ccc(-c3ccoc3)cc2[C@H](NC(=O)OC(C)C)C[C@@H]1C", "values": [{"measurement": "IC50", "setting": "[1]", "value": 5800, "unit": "nM"}, {"measurement": "Kd", "setting": "[2]", "value": 148, "unit": "nM"}, {"measurement": "Selectivity Index", "setting": "[3]", "value": 0.5}, {"measurement": "Selectivity Index", "setting": "[4]", "value": 1.7}, {"measurement": "Kd", "setting": "[5]", "value": 245, "unit": "nM"}, {"measurement": "IC50", "setting": "[6]", "value": 1910, "unit": "nM"}]}
{"smiles": "CCNC(=O)C[C@@H]1N=C(c2ccc(Cl)cc2)c2cc(OC)ccc2-n2c(C)nnc21", "note": "[MOLIBRESIB]", "values": [{"measurement": "EC50", "setting": "[8]", "value": "Non-Toxic"}, {"measurement": "EC50", "setting": "[9]", "value": "Non-Toxic"}, {"measurement": "EC50", "setting": "[10]", "value": "Non-Toxic"}]}
{"smiles": "CC(=O)N1c2ccc(-c3cccs3)cc2[C@H](NC(=O)OC(C)C)C[C@@H]1C", "values": [{"measurement": "IC50", "setting": "[1]", "value": 1770, "unit": "nM"}, {"measurement": "Selectivity Index", "setting": "[3]", "value": 2.9}, {"measurement": "Selectivity Index", "setting": "[4]", "value": 1.1}, {"measurement": "Kd", "setting": "[7]", "value": 61.3, "unit": "nM"}, {"measurement": "Kd", "setting": "[5]", "value": 66, "unit": "nM"}, {"measurement": "IC50", "setting": "[6]", "value": 830, "unit": "nM"}]}
{"smiles": "Cc1sc2c(c1C)C(c1ccc(Cl)cc1)=N[C@@H](CC(=O)OC(C)(C)C)c1nnc(C)n1-2", "values": [{"measurement": "EC50", "setting": "[8]", "value": "Non-Toxic"}, {"measurement": "EC50", "setting": "[9]", "value": "Non-Toxic"}, {"measurement": "EC50", "setting": "[10]", "value": "Non-Toxic"}]}
{"smiles": "CC(=O)N1c2ccc(-c3ccco3)cc2[C@H](NC(=O)OC(C)C)C[C@@H]1C", "values": [{"measurement": "EC50", "setting": "[8]", "value": "Non-Toxic"}, {"measurement": "EC50", "setting": "[9]", "value": "Non-Toxic"}, {"measurement": "EC50", "setting": "[10]", "value": "Non-Toxic"}, {"measurement": "inhibition", "setting": "[11]", "value": "Dose-dependent effect"}]}
{"smiles": "CC(=O)N1c2ccc(-c3ccc(C(=O)O)cc3)cc2[C@H](Nc2ccc(Cl)cc2)C[C@@H]1C", "values": [{"measurement": "IC50", "setting": "[1]", "value": 720, "unit": "nM"}, {"measurement": "EC50", "setting": "[8]", "value": "Non-Toxic"}, {"measurement": "EC50", "setting": "[9]", "value": "Non-Toxic"}, {"measurement": "EC50", "setting": "[12]", "value": 310, "unit": "nM"}, {"measurement": "IC50", "setting": "[6]", "value": 30, "unit": "nM"}, {"measurement": "EC50", "setting": "[13]", "value": 700, "unit": "nM"}, {"measurement": "EC50", "setting": "[14]", "value": 200, "unit": "nM"}]}
